Reference: ChEMBL document CHEMBL3272198, “Preparation and in vitro antifungal activities of some quinolizidine derived hemiaminals and beta-tert-amino sulfides” (1976)
Active and inactive are the calls of the source. The calls are words filed in the database; no cut-off is given here.

Columns and labels:
Type in all cases: functional
Histoplasma capsulatum [1] = experiment: Antifungal activity against Histoplasma capsulatum Darling isolate 1106 at 10 ug/ml after 2 weeks (reference value: 25 mm); conditions: Darling isolate 1106, 336 h, read-out: DIZ
Blastomyces dermatitidis [2] = experiment: Antifungal activity against Blastomyces dermatitidis Gilchrist & Stokes isolate 1107 at 40 ug/ml after 1 week (reference value: 20 mm)
Blastomyces dermatitidis [3] = experiment: Antifungal activity against Blastomyces dermatitidis Gilchrist & Stokes isolate 1107 at 60 ug/ml after 2 weeks (reference value: 35 mm); conditions: Gilchrist & Stokes isolate 1107, 336 h, read-out: DIZ
Method in brief: (§1)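 Mycelial phase grown on Sabouraud dextrose agar at 25°C. Agar pH was set to 6 before the test solution was added and was 5.0-5.5 after. Test solutions contained HOAc and Me2SO, and solvent and blank controls were included. Each quadrant was center-inoculated with a 2 × 2 mm piece of a 2-week-old mycelial culture. Colony diameter was measured weekly for 3 weeks and reported as total increments (mm). Duplicates were run.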

Histoplasma capsulatum [4] = experiment: Antifungal activity against Histoplasma capsulatum Darling isolate 1106 at 20 ug/ml after 2 weeks (reference value: 25 mm); conditions: Darling isolate 1106, 336 h, read-out: DIZ
Blastomyces dermatitidis [5] = experiment: Antifungal activity against Blastomyces dermatitidis Gilchrist & Stokes isolate 1099 at 100 ug/ml after 3 weeks (reference value: 34 mm); method in brief: as §1
Blastomyces dermatitidis [6] = experiment: Antifungal activity against Blastomyces dermatitidis Gilchrist & Stokes isolate 1107 at 40 ug/ml after 2 weeks (reference value: 35 mm); conditions: Gilchrist & Stokes isolate 1107, 336 h, read-out: DIZ; method in brief: as §1
Histoplasma capsulatum [7] = experiment: Antifungal activity against Histoplasma capsulatum Darling isolate 1106 at 100 ug/ml after 2 weeks (reference value: 25 mm)
Blastomyces dermatitidis [8] = experiment: Antifungal activity against Blastomyces dermatitidis Gilchrist & Stokes isolate 1099 at 60 ug/ml after 1 week (reference value: 14 mm)
Histoplasma capsulatum [9] = experiment: Antifungal activity against Histoplasma capsulatum Darling isolate 1106 at 10 ug/ml after 1 week (reference value: 14 mm); conditions: Darling isolate 1106, 168 h, read-out: DIZ
Blastomyces dermatitidis [10] = experiment: Antifungal activity against Blastomyces dermatitidis Gilchrist & Stokes isolate 1107 at 10 ug/ml after 3 weeks (reference value: 40 mm); conditions: Gilchrist & Stokes isolate 1107, 504 h, read-out: DIZ; method in brief: as §1
Blastomyces dermatitidis [11] = experiment: Antifungal activity against Blastomyces dermatitidis Gilchrist & Stokes isolate 1099 at 80 ug/ml after 3 weeks (reference value: 34 mm); conditions: Gilchrist & Stokes isolate 1099, 504 h, read-out: DIZ; method in brief: as §1
Histoplasma capsulatum [12] = experiment: Antifungal activity against Histoplasma capsulatum Darling isolate 1106 at 20 ug/ml after 1 week (reference value: 14 mm); conditions: Darling isolate 1106, 168 h, read-out: DIZ
Histoplasma capsulatum [13] = experiment: Antifungal activity against Histoplasma capsulatum Darling isolate 1098 at 100 ug/ml after 1 week (reference value: 12 mm)
Histoplasma capsulatum [14] = experiment: Antifungal activity against Histoplasma capsulatum Darling isolate 1098 at 10 ug/ml after 1 week (reference value: 12 mm); conditions: Darling isolate 1098, 168 h, read-out: DIZ
Histoplasma capsulatum [15] = experiment: Antifungal activity against Histoplasma capsulatum Darling isolate 1106 at 40 ug/ml after 3 weeks (reference value: 31 mm); conditions: Darling isolate 1106, 504 h, read-out: DIZ
Blastomyces dermatitidis [16] = experiment: Antifungal activity against Blastomyces dermatitidis Gilchrist & Stokes isolate 1107 at 40 ug/ml after 3 weeks (reference value: 40 mm); conditions: Gilchrist & Stokes isolate 1107, 504 h, read-out: DIZ; method in brief: as §1
Blastomyces dermatitidis [17] = experiment: Antifungal activity against Blastomyces dermatitidis Gilchrist & Stokes isolate 1107 at 100 ug/ml after 1 week (reference value: 20 mm)
Histoplasma capsulatum [18] = experiment: Antifungal activity against Histoplasma capsulatum Darling isolate 1098 at 100 ug/ml after 3 weeks (reference value: 28 mm)
Histoplasma capsulatum [19] = experiment: Antifungal activity against Histoplasma capsulatum Darling isolate 1098 at 80 ug/ml after 3 weeks (reference value: 28 mm)
Blastomyces dermatitidis [20] = experiment: Antifungal activity against Blastomyces dermatitidis Gilchrist & Stokes isolate 1099 at 10 ug/ml after 1 week (reference value: 14 mm); method in brief: as §1
Blastomyces dermatitidis [21] = experiment: Antifungal activity against Blastomyces dermatitidis Gilchrist & Stokes isolate 1099 at 60 ug/ml after 3 weeks (reference value: 34 mm); conditions: Gilchrist & Stokes isolate 1099, 504 h, read-out: DIZ; method in brief: as §1
Histoplasma capsulatum [22] = experiment: Antifungal activity against Histoplasma capsulatum Darling isolate 1106 at 100 ug/ml after 3 weeks (reference value: 31 mm)
Histoplasma capsulatum [23] = experiment: Antifungal activity against Histoplasma capsulatum Darling isolate 1098 at 20 ug/ml after 1 week (reference value: 12 mm); conditions: Darling isolate 1098, 168 h, read-out: DIZ
Blastomyces dermatitidis [24] = experiment: Antifungal activity against Blastomyces dermatitidis Gilchrist & Stokes isolate 1107 at 20 ug/ml after 1 week (reference value: 20 mm); method in brief: as §1
Blastomyces dermatitidis [25] = experiment: Antifungal activity against Blastomyces dermatitidis Gilchrist & Stokes isolate 1107 at 100 ug/ml after 2 weeks (reference value: 35 mm); method in brief: as §1
Blastomyces dermatitidis [26] = experiment: Antifungal activity against Blastomyces dermatitidis Gilchrist & Stokes isolate 1099 at 100 ug/ml after 2 weeks (reference value: 27 mm)
Blastomyces dermatitidis [27] = experiment: Antifungal activity against Blastomyces dermatitidis Gilchrist & Stokes isolate 1107 at 10 ug/ml after 2 weeks (reference value: 35 mm); conditions: Gilchrist & Stokes isolate 1107, 336 h, read-out: DIZ; method in brief: as §1
Histoplasma capsulatum [28] = experiment: Antifungal activity against Histoplasma capsulatum Darling isolate 1106 at 40 ug/ml after 2 weeks (reference value: 25 mm)
Blastomyces dermatitidis [29] = experiment: Antifungal activity against Blastomyces dermatitidis Gilchrist & Stokes isolate 1099 at 80 ug/ml after 1 week (reference value: 14 mm)
Blastomyces dermatitidis [30] = experiment: Antifungal activity against Blastomyces dermatitidis Gilchrist & Stokes isolate 1099 at 10 ug/ml after 3 weeks (reference value: 34 mm); conditions: Gilchrist & Stokes isolate 1099, 504 h, read-out: DIZ; method in brief: as §1
Histoplasma capsulatum [31] = experiment: Antifungal activity against Histoplasma capsulatum Darling isolate 1106 at 100 ug/ml after 1 week (reference value: 14 mm)
Blastomyces dermatitidis [32] = experiment: Antifungal activity against Blastomyces dermatitidis Gilchrist & Stokes isolate 1107 at 80 ug/ml after 2 weeks (reference value: 35 mm); conditions: Gilchrist & Stokes isolate 1107, 336 h, read-out: DIZ; method in brief: as §1
Blastomyces dermatitidis [33] = experiment: Antifungal activity against Blastomyces dermatitidis Gilchrist & Stokes isolate 1099 at 60 ug/ml after 2 weeks (reference value: 27 mm); method in brief: as §1
Blastomyces dermatitidis [34] = experiment: Antifungal activity against Blastomyces dermatitidis Gilchrist & Stokes isolate 1107 at 80 ug/ml after 1 week (reference value: 20 mm)
Blastomyces dermatitidis [35] = experiment: Antifungal activity against Blastomyces dermatitidis Gilchrist & Stokes isolate 1107 at 100 ug/ml after 3 weeks (reference value: 40 mm); conditions: Gilchrist & Stokes isolate 1107, 504 h, read-out: DIZ; method in brief: as §1
Histoplasma capsulatum [36] = experiment: Antifungal activity against Histoplasma capsulatum Darling isolate 1098 at 100 ug/ml after 2 weeks (reference value: 21 mm)
Blastomyces dermatitidis [37] = experiment: Antifungal activity against Blastomyces dermatitidis Gilchrist & Stokes isolate 1107 at 60 ug/ml after 3 weeks (reference value: 40 mm); conditions: Gilchrist & Stokes isolate 1107, 504 h, read-out: DIZ; method in brief: as §1
Histoplasma capsulatum [38] = experiment: Antifungal activity against Histoplasma capsulatum Darling isolate 1106 at 60 ug/ml after 2 weeks (reference value: 25 mm)
Blastomyces dermatitidis [39] = experiment: Antifungal activity against Blastomyces dermatitidis Gilchrist & Stokes isolate 1099 at 40 ug/ml after 3 weeks (reference value: 34 mm); conditions: Gilchrist & Stokes isolate 1099, 504 h, read-out: DIZ; method in brief: as §1
[40] = Darling isolate 1106, 336 h, read-out: DIZ
[41] = Darling isolate 1098, 504 h, read-out: DIZ

| Structure (SMILES) | zone of inhibition at 10 µg/mL (Histoplasma capsulatum [1]) | Activity (Blastomyces dermatitidis [2]) | zone of inhibition at 60 µg/mL (Blastomyces dermatitidis [3]) | zone of inhibition at 20 µg/mL (Histoplasma capsulatum [4]) | zone of inhibition at 40 µg/mL (Blastomyces dermatitidis [6]) | Activity (Blastomyces dermatitidis [8]) | zone of inhibition at 10 µg/mL (Histoplasma capsulatum [9]) | zone of inhibition at 10 µg/mL (Blastomyces dermatitidis [10]) | zone of inhibition at 80 µg/mL (Blastomyces dermatitidis [11]) | zone of inhibition at 20 µg/mL (Histoplasma capsulatum [12]) | Activity (Histoplasma capsulatum [13]) | zone of inhibition at 10 µg/mL (Histoplasma capsulatum [14]) | zone of inhibition at 40 µg/mL (Histoplasma capsulatum [15]) | zone of inhibition at 40 µg/mL (Blastomyces dermatitidis [16]) | Activity (Blastomyces dermatitidis [17]) | zone of inhibition at 60 µg/mL (Blastomyces dermatitidis [21]) | zone of inhibition at 20 µg/mL (Histoplasma capsulatum [23]) | Activity (Blastomyces dermatitidis [26]) | zone of inhibition at 10 µg/mL (Blastomyces dermatitidis [27]) | Activity (Blastomyces dermatitidis [29]) | further results |
| --- | --- | --- | --- | --- | --- | --- | --- | --- | --- | --- | --- | --- | --- | --- | --- | --- | --- | --- | --- | --- | --- |
| C[C@@H]1[C@H](O)[C@@H](C)/C=C/C=C/C=C/C=C/C=C/C=C/C=C/[C@H](O[C@@H]2O[C@H](C)[C@@H](O)[C@H](N)[C@@H]2O)C[C@@H]2O[C@](O)(C[C@@H](O)C[C@@H](O)[C@H](O)CC[C@@H](O)C[C@@H](O)CC(=O)O[C@H]1C)C[C@H](O)[C@H]2C(=O)O [AMPHOTERICIN B] | 12 mm | inactive | 10 mm | 7 mm | 14 mm | Active | 7 mm | 15 mm | 2 mm | 6 mm | inactive | 8 mm | 13 mm | 13 mm | Active | 4 mm | 8 mm | Active | 9 mm | Active | zone of inhibition at 100 µg/mL (Blastomyces dermatitidis [5]; Gilchrist & Stokes isolate 1099, 504 h, read-out: DIZ): 2 mm; zone of inhibition at 100 µg/mL (Histoplasma capsulatum [7]; [40]): 6 mm; zone of inhibition at 100 µg/mL (Histoplasma capsulatum [18]; [41]): 14 mm; zone of inhibition at 80 µg/mL (Histoplasma capsulatum [19]; [41]): 14 mm; Activity (Blastomyces dermatitidis [20]): Active; zone of inhibition at 100 µg/mL (Histoplasma capsulatum [22]; Darling isolate 1106, 504 h, read-out: DIZ): 10 mm; Activity (Blastomyces dermatitidis [24]): inactive; zone of inhibition at 100 µg/mL (Blastomyces dermatitidis [25]; Gilchrist & Stokes isolate 1107, 336 h, read-out: DIZ): 6 mm; zone of inhibition at 40 µg/mL (Histoplasma capsulatum [28]; [40]): 9 mm; zone of inhibition at 10 µg/mL (Blastomyces dermatitidis [30]): 11 mm; Activity (Histoplasma capsulatum [31]): inactive; zone of inhibition at 80 µg/mL (Blastomyces dermatitidis [32]): 10 mm; Activity (Blastomyces dermatitidis [33]): Active; Activity (Blastomyces dermatitidis [34]): inactive; zone of inhibition at 100 µg/mL (Blastomyces dermatitidis [35]): 11 mm; zone of inhibition at 100 µg/mL (Histoplasma capsulatum [36]; Darling isolate 1098, 336 h, read-out: DIZ): 8 mm; zone of inhibition at 60 µg/mL (Blastomyces dermatitidis [37]): 14 mm; zone of inhibition at 60 µg/mL (Histoplasma capsulatum [38]; [40]): 9 mm; zone of inhibition at 40 µg/mL (Blastomyces dermatitidis [39]): 4 mm |
| C[C@@H]1CC[C@@H](c2ccoc2)N2C(O)[C@@](C)(Sc3ccccc3)CC[C@@H]12 (stereo partly drawn) | 19 mm | inactive | 10 mm | 11 mm | 15 mm | Active | 9 mm | 32 mm | 4 mm | 6 mm | Active | 10 mm | 5 mm | 18 mm | Active | 9 mm | 8 mm | Active | 26 mm | Active | Activity (Blastomyces dermatitidis [5]): Active; Activity (Histoplasma capsulatum [7]): Active; Activity (Histoplasma capsulatum [18]): Active; Activity (Histoplasma capsulatum [19]): Active; zone of inhibition at 10 µg/mL (Blastomyces dermatitidis [20]; Gilchrist & Stokes isolate 1099, 168 h, read-out: DIZ): 12 mm; Activity (Histoplasma capsulatum [22]): Active; zone of inhibition at 20 µg/mL (Blastomyces dermatitidis [24]; Gilchrist & Stokes isolate 1107, 168 h, read-out: DIZ): 7 mm; Activity (Blastomyces dermatitidis [25]): Active; Activity (Histoplasma capsulatum [28]): inactive; zone of inhibition at 10 µg/mL (Blastomyces dermatitidis [30]): 27 mm; Activity (Histoplasma capsulatum [31]): Active; zone of inhibition at 80 µg/mL (Blastomyces dermatitidis [32]): 3 mm; zone of inhibition at 60 µg/mL (Blastomyces dermatitidis [33]; Gilchrist & Stokes isolate 1099, 336 h, read-out: DIZ): 6 mm; Activity (Blastomyces dermatitidis [34]): Active; zone of inhibition at 100 µg/mL (Blastomyces dermatitidis [35]): 3 mm; Activity (Histoplasma capsulatum [36]): Active; zone of inhibition at 60 µg/mL (Blastomyces dermatitidis [37]): 14 mm; Activity (Histoplasma capsulatum [38]): Active; zone of inhibition at 40 µg/mL (Blastomyces dermatitidis [39]): 14 mm |
